Data reported in ChEMBL document CHEMBL1148495, “Racemic and chiral sulfoxides as potential prodrugs of the COX-2 inhibitors Vioxx and Arcoxia” (Bioorg Med Chem Lett, 2006).
Converted amounts (≈) assume the structure as drawn.

Experiments:
Liver microsomes [1] = assay: Stability in human liver microsomes; assay type: ADME, Microsome
Procedure, shortened: (§1)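 Compound at 5 µM was incubated with human or rat liver microsomes (1 mg/mL microsomal protein) for 30 min at 37 °C. Result is given as % metabolism.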

Liver microsomes [2] = assay: Stability in rat liver microsomes; assay type: ADME, Microsome; procedure, shortened: as §1
[3] = target: T1, Prostaglandin G/H synthase 2 (Homo sapiens, UniProt P35354); assay: Inhibition of COX2 in human whole blood; assay type: tissue-based
T1 sequence (P35354 whole entry): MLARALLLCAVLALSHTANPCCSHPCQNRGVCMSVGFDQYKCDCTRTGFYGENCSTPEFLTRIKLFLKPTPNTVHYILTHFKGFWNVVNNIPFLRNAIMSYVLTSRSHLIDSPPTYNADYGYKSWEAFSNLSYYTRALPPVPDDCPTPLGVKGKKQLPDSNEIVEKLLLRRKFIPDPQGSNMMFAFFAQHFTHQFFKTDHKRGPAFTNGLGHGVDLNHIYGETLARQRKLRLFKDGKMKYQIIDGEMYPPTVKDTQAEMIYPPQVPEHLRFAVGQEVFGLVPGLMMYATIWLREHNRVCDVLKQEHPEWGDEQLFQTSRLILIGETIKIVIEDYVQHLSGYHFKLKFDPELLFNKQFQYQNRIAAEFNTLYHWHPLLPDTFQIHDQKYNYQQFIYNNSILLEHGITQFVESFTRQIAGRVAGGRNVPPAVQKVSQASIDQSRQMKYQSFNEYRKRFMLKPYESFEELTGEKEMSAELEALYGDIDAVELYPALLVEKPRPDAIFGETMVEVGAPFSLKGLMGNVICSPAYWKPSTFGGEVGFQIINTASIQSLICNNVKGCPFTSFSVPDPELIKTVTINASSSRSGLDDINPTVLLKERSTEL

[4] = Solubility in SGF at pH 1.8; assay type: physicochemical
[5] = Tmax in Wistar rat at 1 mg/kg, po; assay type: ADME, organism-based; parameters: dose 1 mg/kg, route oral; conditions: in vivo
Procedure, shortened: (§2)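 Male Wistar rats given a single oral dose of 1 mg/kg as a suspension in 0.5% methylcellulose with 0.1% Tween 80. Plasma levels of sulfoxide prodrug and sulfone parent were followed over time. Cmax, tmax and AUC0-t are reported as means (n = 2–3) with SD.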

[6] = Solubility in PBS at pH 7.2; assay type: physicochemical
Rattus norvegicus [7] = assay: Inhibition of adjuvant-induced arthritis in Wistar rat at 0.3 mg/kg, po; assay type: functional
Procedure, shortened: (§3)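 Adjuvant-induced arthritis in male Wistar rats, therapeutic protocol. Compounds were given orally once daily for 7 days, starting on day 14 after arthritis induction. Paw edema was measured 24 h after the last dose and expressed as % inhibition.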

[8] = Cmax in Wistar rat at 1 mg/kg, po; assay type: ADME, organism-based; parameters: dose 1 mg/kg, route oral; conditions: in vivo; procedure, shortened: as §2
Rattus norvegicus [9] = assay: Inhibition of yeast-induced pyresis in Wistar rat at 1 mg/kg, po; assay type: functional
Procedure, shortened: (§4)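 Yeast-induced pyresis, an acute model run as a therapeutic protocol. Compounds were given as a single oral dose. Temperature was recorded at 1 h intervals from 1 to 5 h after dosing and expressed as % inhibition.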

[10] = AUC(0-t) in Wistar rat at 1 mg/kg, po; assay type: ADME, organism-based; parameters: dose 1 mg/kg, route oral; conditions: plasma; procedure, shortened: as §2
[11] = target: T2, Prostaglandin G/H synthase 2 (Homo sapiens) (UniProt P35354); assay: Inhibition of COX2 in human whole blood at 10 uM; assay type: tissue-based
T2 sequence (whole entry): T1 sequence (P35354 whole entry)

Rattus norvegicus [12] = assay: Inhibition of adjuvant-induced arthritis in Wistar rat at 1 mg/kg, po; assay type: functional; procedure, shortened: as §3
Rattus norvegicus [13] = assay: Inhibition of yeast-induced pyresis in Wistar rat at 3 mg/kg, po; assay type: functional; procedure, shortened: as §4
Rattus norvegicus [14] = assay: AUC(0-t) for parent compound after prodrug dosing in Wistar rat at 1 mg/kg, po; assay type: ADME, organism-based, Plasma; parameters: dose 1 mg/kg, route oral; conditions: in vivo; procedure, shortened: as §2
Rattus norvegicus [15] = assay: Cmax for parent compound after prodrug dosing in Wistar rat at 1 mg/kg, po; assay type: ADME, organism-based; parameters: dose 1 mg/kg, route oral; conditions: in vivo; procedure, shortened: as §2
Rattus norvegicus [16] = assay: Tmax for parent compound after prodrug dosing in Wistar rat at 1 mg/kg, po; assay type: ADME, organism-based; parameters: dose 1 mg/kg, route oral; conditions: in vivo; procedure, shortened: as §2

Stability (Liver microsomes [1]) | Stability (Liver microsomes [2]) | IC50 [3] | solubility [4] | Tmax [5] | solubility [6] | Cmax [8] | AUC(0-t) [10] | inhibition [11] | SMILES | inhibition in vivo at 0.3 mg/kg (Rattus norvegicus [7]) | inhibition in vivo at 1 mg/kg (Rattus norvegicus [9]) | inhibition in vivo at 1 mg/kg (Rattus norvegicus [12]) | inhibition in vivo at 3 mg/kg (Rattus norvegicus [13]) | AUC (Rattus norvegicus [14]) | Cmax (Rattus norvegicus [15]) | Tmax (Rattus norvegicus [16])
2% | 17% | 3.5 µM |  |  |  |  |  |  | Cc1ccc(-c2ncc(Cl)cc2-c2ccc([S@+](C)[O-])cc2)cn1 |  |  |  |  |  |  | 
 | 38% |  | 16 µg/mL (≈ 50.9 µM) | 24 min | 15 µg/mL (≈ 47.7 µM) | 237 ng/mL | 531 ng·h/mL |  | CS(=O)(=O)c1ccc(C2=C(c3ccccc3)C(=O)OC2)cc1 [ROFECOXIB] | 41% | 48% |  |  |  |  | 
5% | 26% |  |  |  |  |  |  | 24.4% | Cc1ccc(-c2ncc(Cl)cc2-c2ccc([S@@+](C)[O-])cc2)cn1 |  |  |  |  |  |  | 
4% | 6% |  | > 1000 µg/mL | 18 min | 104 µg/mL (≈ 290 µM) | 427 ng/mL | 1660 ng·h/mL |  | Cc1ccc(-c2ncc(Cl)cc2-c2ccc(S(C)(=O)=O)cc2)cn1 [ETORICOXIB] |  |  | 60% | 81% |  |  | 
6% | 21% | 3.7 µM | > 1000 µg/mL | 36 min | > 1000 µg/mL | 133 ng/mL | 578 ng·h/mL |  | Cc1ccc(-c2ncc(Cl)cc2-c2ccc([S+](C)[O-])cc2)cn1 (stereo not drawn) |  |  | 67% | 49% | 803 ng·h/mL | 254 ng/mL | 18 min
1% | 49% |  |  |  |  |  |  |  | C[S@@+]([O-])c1ccc(C2=C(c3ccccc3)C(=O)OC2)cc1 |  |  |  |  |  |  | 
4% | 40% |  |  |  |  |  |  |  | C[S@+]([O-])c1ccc(C2=C(c3ccccc3)C(=O)OC2)cc1 |  |  |  |  |  |  | 

SMILES | Stability (Liver microsomes [1]) | Stability (Liver microsomes [2]) | IC50 [3] | solubility [4] | Tmax [5] | solubility [6] | Cmax [8] | AUC(0-t) [10] | inhibition [11] | inhibition in vivo at 0.3 mg/kg (Rattus norvegicus [7]) | inhibition in vivo at 1 mg/kg (Rattus norvegicus [9]) | inhibition in vivo at 1 mg/kg (Rattus norvegicus [12]) | inhibition in vivo at 3 mg/kg (Rattus norvegicus [13]) | AUC (Rattus norvegicus [14]) | Cmax (Rattus norvegicus [15]) | Tmax (Rattus norvegicus [16])
C[S+]([O-])c1ccc(C2=C(c3ccccc3)C(=O)OC2)cc1 (stereo not drawn) | 5% | 35% | 4.93 µM | 717 µg/mL (≈ 2400 µM) | 18 min | 537 µg/mL (≈ 1800 µM) | 334 ng/mL | 318 ng·h/mL |  | 72% | 56% |  |  | 979 ng·h/mL | 468 ng/mL | 24 min
